According to paper PMC3546530 (Cancer prevention research (Philadelphia, Pa.), 2012):
Read-outs that look alike come from different tables or passages of the source.

How the values were obtained:
[1] = tested on: β-catenin in HCT 116 cells; assay: β-Catenin levels; type: cell-based, human; settings: HCT 116, 100 μmol/L
Outline: (§1)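 Cells were lysed in ice-cold membrane lysis buffer (Triton X-100, MgCl2, KCl, DTT, HEPES, NaF, protease inhibitors) or in nuclear lysis buffer (HEPES, NaCl, EDTA, 25% glycerol). Nuclear lysates were kept at 4° C with vortexing every 5 min for 1 h, then centrifuged. Protein was measured by Lowry, separated by 12% SDS-PAGE and moved to nitrocellulose. Blots were blocked in 5% BSA/0.05% Tween 20, probed with primary antibody overnight at 4° C and HRP secondary for 1 h, and read by ECL.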

[2] = tested on: nuclear β-catenin in HT-29 cells; assay: Nuclear β-catenin levels; type: cell-based, human
Outline: as §1

[3] = tested on: total cGMP hydrolysis in HT-29 whole-cell lysates; assay: cGMP PDE activity in tumor cell lysate; type: biochemical, human; settings: read-out: total cGMP hydrolysis IC50; HT-29 whole-cell lysate
Outline: (§2)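 HT-29 cells were lysed in PDE activity buffer (20 mmol/L Tris-acetate, 5 mmol/L Mg acetate, 1 mmol/L EGTA, 1.0% Triton X-100, 50 mmol/L NaF, protease inhibitors, pH 7.4). Lysate protein was titrated to the mid portion of the activity curve.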

[4] = target: PDE5A (purified recombinant PDE5) (Homo sapiens, UniProt O76074); assay: Recombinant PDE isozyme assay; type: biochemical
Outline: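 IMAP fluorescence polarization assay run on recombinant enzyme per kit instructions. Substrates: TAMRA-cGMP or fluorescein-cAMP, each at 50 nmol/L final. Hydrolysed cyclic nucleotide binds immobilized metal coordination complexes, raising polarization.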

[5] = tested on: HCT 116 colon tumor cells; assay: Growth assay; type: cell-based; settings: Homo sapiens, HCT-116, read-out: growth inhibition IC50
Outline: (§3)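 Colon tumor cells were kept in RPMI-1640 with 5% FBS and 4 mmol/L glutamine at 37° C, 5% CO2. They were plated at 5,000 per well, left to adhere overnight, and exposed for 72 h to a 2-log range of test compound. Viability was measured as ATP content by CellTiter-Glo, relative to vehicle.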

[6] = tested on: LPS-stimulated U937 promonocytic cells; assay: PGE2 production assay; type: cell-based, human
Outline: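 U937 promonocytic cells were differentiated with 10 nmol/L PMA for 48 h, washed, and plated at 1.0 × 10^6 cells per well to adhere overnight. They were stimulated with 10 μg/mL LPS and treated with test compound for 24 h. PGE2 in supernatants was measured by HTRF competitive FRET between a PGE2–d2 conjugate and an anti-PGE2 antibody.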

[7] = target: purified ovine COX-1 (Ovis aries, UniProt P05979); assay: COX-1 colorimetric activity assay; type: biochemical
[8] = target: PDE1C (Homo sapiens, UniProt Q14123); assay: Recombinant PDE isozyme assay; type: biochemical
Outline: (§4)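 Purified recombinant human PDE isozymes were assayed by IMAP fluorescence polarization, in which binding of hydrolysed nucleotide to immobilised metal complexes raises polarization.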

[9] = tested on: normal fetal human colonocytes (FHC); assay: Growth assay; type: cell-based
[10] = tested on: HCT 116 colon tumor cells; assay: Apoptosis assay; type: cell-based, human; settings: 24 hours, vehicle 3%
Outline: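 HCT 116 cells were seeded at 1 × 10^6 per 10-cm dish and grown 48 h, then treated with test compound or vehicle for 24 h. Floating and attached cells were pooled, fixed in 10% neutral buffered formalin on ice for 15 min, and stained for DNA strand breaks by APO-BrdU TUNEL with AlexaFluor-488. TUNEL-positive cells were counted by flow cytometry, ≥5,000 events, in triplicate.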

[11] = tested on: total cAMP hydrolysis in HT-29 whole-cell lysates; assay: cAMP PDE activity in tumor cell lysate; type: biochemical, human; settings: read-out: total cAMP hydrolysis IC50; HT-29 whole-cell lysate
Outline: as §2

[12] = target: PDE3A (Homo sapiens, UniProt Q14432); assay: Recombinant PDE isozyme assay; type: biochemical
Outline: as §4

[13] = target: PDE8A (Homo sapiens, UniProt O60658); assay: Recombinant PDE isozyme assay; type: biochemical
Outline: as §4

[14] = tested on: HCT 116 colon tumor cells; assay: Proliferation assay; type: cell-based; settings: Homo sapiens, HCT-116, 24 h, read-out: inhibition of cell proliferation
Outline: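 HCT 116 cells were seeded at 1.5 × 10^6 per 10-cm dish overnight, then serum-starved for 24 h. Test compound or vehicle (0.1% DMSO) was added in RPMI-1640 with 5% serum for 4 h, followed by 16 μmol/L EdU (final) for a further 18 h. EdU incorporation was read with Click-iT Alexa Fluor 488 by flow cytometry, ≥5,000 events, in triplicate.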

[15] = target: PDE4B (Homo sapiens, UniProt Q07343); assay: Recombinant PDE isozyme assay; type: biochemical
Outline: as §4

[16] = target: purified ovine COX-2 (Ovis aries, UniProt P79208); assay: COX-2 colorimetric activity assay; type: biochemical
[17] = tested on: survivin in HT-29 cells; assay: Survivin expression; type: cell-based, human; settings: 10 μmol/L, slightly longer duration than β-catenin decrease
Outline: as §1

[18] = target: PDE3B (Homo sapiens, UniProt Q13370); assay: Recombinant PDE isozyme assay; type: biochemical
Outline: as §4

[19] = tested on: cleaved caspase-3 in HT-29 cells; assay: Caspase-3 cleavage; type: cell-based, human; settings: HT-29, 10 μmol/L
Outline: as §1

[20] = target: PDE1A (Homo sapiens, UniProt P54750); assay: Recombinant PDE isozyme assay; type: biochemical
Outline: as §4

[21] = tested on: HT-29, SW480, and HCT 116 colon tumor cell lines; assay: Growth assay; type: cell-based; settings: Homo sapiens, 72 h, read-out: growth inhibition IC50
Outline: as §3

[22] = target: PDE7A (Homo sapiens, UniProt Q13946); assay: Recombinant PDE isozyme assay; type: biochemical
Outline: as §4

[23] = tested on: HT-29 colon tumor cells; assay: Growth assay; type: cell-based; settings: Homo sapiens, HT-29, read-out: growth inhibition IC50
Outline: as §3

[24] = tested on: PKG (VASP phosphorylation) in HT-29 cells; assay: PKG activation; type: cell-based, human; settings: HT-29, 5 μmol/L; remained elevated for 5 hours
[25] = tested on: β-catenin–mediated Tcf transcriptional activity in HCT 116 cells; assay: TOP/FOP-flash Tcf luciferase reporter assay; type: cell-based, human; settings: HCT 116, 24 hours
Outline: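 HCT 116 cells in 24-well plates were cotransfected with 0.1 μg TOP-flash (wild-type Tcf sites) or FOP-flash (mutated sites, nonspecific control) plus 0.1 μg β-galactosidase vector. After 24 h treatment with test compound, luciferase activity was measured and normalised to β-galactosidase activity.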

[26] = target: PDE11A (Homo sapiens, UniProt Q9HCR9); assay: Recombinant PDE isozyme assay; type: biochemical
Outline: as §4

[27] = tested on: intracellular cGMP in HEK293 cells; assay: Intracellular cGMP levels; type: cell-based, human; settings: HEK293, 50 μmol/L SNP plus 1, 3, or 10 μmol/L compound
[28] = target: PDE9A (Homo sapiens, UniProt O76083); assay: Recombinant PDE isozyme assay; type: biochemical
Outline: as §4

[29] = target: PDE6C (Homo sapiens, UniProt P51160); assay: Recombinant PDE isozyme assay; type: biochemical
Outline: as §4

[30] = target: PDE2A (Homo sapiens, UniProt O00408); assay: Recombinant PDE isozyme assay; type: biochemical
[31] = target: PDE1B (Homo sapiens, UniProt Q01064); assay: Recombinant PDE isozyme assay; type: biochemical
Outline: as §4

[32] = tested on: tumor cell growth; settings: cited from earlier work
[33] = tested on: PDE5; settings: cited from earlier work

PDE3B, sequence (Q13370 whole entry): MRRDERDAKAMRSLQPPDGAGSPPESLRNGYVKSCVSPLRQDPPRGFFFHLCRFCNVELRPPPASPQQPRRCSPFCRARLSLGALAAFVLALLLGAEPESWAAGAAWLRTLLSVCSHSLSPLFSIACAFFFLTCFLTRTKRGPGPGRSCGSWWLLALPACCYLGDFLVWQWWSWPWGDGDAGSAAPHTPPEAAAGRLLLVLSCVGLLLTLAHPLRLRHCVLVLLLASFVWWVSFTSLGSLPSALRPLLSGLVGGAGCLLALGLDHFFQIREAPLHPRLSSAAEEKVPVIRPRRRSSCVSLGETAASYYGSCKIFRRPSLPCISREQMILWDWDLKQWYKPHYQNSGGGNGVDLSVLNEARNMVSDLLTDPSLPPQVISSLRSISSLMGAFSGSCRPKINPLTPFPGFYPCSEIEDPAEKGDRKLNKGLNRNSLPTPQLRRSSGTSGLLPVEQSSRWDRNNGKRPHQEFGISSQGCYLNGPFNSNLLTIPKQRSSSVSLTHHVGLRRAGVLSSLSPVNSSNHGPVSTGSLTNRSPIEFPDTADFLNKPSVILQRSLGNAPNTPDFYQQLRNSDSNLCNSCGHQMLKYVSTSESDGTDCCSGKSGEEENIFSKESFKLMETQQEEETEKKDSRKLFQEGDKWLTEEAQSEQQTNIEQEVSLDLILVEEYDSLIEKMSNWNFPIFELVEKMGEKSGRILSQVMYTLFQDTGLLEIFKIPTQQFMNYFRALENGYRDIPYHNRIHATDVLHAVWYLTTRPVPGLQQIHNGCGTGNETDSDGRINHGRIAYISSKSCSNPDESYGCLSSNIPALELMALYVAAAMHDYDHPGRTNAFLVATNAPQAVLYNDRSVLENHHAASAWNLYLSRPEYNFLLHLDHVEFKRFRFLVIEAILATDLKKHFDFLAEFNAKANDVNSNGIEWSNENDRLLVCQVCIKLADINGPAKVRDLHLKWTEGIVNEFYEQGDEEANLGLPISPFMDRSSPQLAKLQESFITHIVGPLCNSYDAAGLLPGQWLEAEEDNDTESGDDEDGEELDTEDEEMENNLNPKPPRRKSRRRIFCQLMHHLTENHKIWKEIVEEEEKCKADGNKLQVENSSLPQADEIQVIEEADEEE
purified ovine COX-1, sequence (P05979 25-600): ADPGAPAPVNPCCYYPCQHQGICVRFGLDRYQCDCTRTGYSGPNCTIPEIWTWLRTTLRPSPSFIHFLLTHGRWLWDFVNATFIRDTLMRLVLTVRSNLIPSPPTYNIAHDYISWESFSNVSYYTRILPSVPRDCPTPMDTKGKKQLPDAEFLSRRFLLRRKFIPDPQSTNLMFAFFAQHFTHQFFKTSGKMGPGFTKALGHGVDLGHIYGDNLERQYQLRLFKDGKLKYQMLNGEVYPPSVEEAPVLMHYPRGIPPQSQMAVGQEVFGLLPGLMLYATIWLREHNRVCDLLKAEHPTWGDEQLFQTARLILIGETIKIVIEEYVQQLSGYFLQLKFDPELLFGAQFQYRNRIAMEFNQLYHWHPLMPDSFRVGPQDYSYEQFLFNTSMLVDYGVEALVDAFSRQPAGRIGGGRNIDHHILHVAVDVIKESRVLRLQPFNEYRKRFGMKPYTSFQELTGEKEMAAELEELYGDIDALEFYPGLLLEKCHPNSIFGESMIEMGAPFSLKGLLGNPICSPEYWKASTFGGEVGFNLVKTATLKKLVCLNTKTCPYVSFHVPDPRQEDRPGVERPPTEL
PDE1C, sequence (Q14123 whole entry): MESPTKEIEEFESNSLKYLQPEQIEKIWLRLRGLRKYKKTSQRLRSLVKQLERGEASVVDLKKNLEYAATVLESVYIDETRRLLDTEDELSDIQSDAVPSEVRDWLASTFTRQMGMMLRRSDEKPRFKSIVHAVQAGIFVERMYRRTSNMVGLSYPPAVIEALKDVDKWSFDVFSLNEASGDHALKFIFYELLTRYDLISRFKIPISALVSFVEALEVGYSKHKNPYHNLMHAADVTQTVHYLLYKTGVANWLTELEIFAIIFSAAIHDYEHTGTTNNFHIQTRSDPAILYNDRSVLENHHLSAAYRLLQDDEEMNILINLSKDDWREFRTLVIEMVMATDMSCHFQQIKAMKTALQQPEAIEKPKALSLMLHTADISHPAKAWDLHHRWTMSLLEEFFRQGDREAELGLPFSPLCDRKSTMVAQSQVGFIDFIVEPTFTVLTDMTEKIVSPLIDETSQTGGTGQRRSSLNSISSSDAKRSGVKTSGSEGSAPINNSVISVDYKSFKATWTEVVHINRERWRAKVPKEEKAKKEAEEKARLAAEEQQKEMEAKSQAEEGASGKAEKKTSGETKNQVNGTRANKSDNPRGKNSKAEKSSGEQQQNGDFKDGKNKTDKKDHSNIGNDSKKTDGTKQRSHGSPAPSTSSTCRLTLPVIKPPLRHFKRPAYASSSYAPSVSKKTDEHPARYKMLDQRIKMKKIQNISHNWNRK
PDE11A, sequence (Q9HCR9 whole entry): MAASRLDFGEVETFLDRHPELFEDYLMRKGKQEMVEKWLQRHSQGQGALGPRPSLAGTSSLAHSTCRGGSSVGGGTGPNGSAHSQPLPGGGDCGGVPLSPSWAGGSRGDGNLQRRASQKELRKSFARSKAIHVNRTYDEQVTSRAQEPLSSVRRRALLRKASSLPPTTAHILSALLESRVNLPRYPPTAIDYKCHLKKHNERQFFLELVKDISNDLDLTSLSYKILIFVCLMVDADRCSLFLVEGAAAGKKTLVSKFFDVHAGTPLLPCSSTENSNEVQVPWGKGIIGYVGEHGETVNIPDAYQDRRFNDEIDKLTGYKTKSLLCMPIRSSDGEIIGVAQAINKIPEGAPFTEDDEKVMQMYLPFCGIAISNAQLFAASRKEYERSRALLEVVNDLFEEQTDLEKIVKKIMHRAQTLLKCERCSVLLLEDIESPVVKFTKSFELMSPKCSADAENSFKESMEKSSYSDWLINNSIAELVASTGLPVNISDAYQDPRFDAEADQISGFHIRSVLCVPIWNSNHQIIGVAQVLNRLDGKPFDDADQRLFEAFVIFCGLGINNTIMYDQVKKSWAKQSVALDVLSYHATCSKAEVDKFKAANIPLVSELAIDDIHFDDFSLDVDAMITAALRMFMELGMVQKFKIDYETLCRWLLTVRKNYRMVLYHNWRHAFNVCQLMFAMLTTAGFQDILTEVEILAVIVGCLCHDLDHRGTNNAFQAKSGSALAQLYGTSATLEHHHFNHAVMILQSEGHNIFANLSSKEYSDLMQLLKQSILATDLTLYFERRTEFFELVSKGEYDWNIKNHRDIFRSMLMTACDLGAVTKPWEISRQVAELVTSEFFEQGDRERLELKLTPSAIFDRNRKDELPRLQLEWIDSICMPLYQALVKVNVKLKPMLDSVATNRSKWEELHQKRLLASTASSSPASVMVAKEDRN
PDE3A, sequence (Q14432 whole entry): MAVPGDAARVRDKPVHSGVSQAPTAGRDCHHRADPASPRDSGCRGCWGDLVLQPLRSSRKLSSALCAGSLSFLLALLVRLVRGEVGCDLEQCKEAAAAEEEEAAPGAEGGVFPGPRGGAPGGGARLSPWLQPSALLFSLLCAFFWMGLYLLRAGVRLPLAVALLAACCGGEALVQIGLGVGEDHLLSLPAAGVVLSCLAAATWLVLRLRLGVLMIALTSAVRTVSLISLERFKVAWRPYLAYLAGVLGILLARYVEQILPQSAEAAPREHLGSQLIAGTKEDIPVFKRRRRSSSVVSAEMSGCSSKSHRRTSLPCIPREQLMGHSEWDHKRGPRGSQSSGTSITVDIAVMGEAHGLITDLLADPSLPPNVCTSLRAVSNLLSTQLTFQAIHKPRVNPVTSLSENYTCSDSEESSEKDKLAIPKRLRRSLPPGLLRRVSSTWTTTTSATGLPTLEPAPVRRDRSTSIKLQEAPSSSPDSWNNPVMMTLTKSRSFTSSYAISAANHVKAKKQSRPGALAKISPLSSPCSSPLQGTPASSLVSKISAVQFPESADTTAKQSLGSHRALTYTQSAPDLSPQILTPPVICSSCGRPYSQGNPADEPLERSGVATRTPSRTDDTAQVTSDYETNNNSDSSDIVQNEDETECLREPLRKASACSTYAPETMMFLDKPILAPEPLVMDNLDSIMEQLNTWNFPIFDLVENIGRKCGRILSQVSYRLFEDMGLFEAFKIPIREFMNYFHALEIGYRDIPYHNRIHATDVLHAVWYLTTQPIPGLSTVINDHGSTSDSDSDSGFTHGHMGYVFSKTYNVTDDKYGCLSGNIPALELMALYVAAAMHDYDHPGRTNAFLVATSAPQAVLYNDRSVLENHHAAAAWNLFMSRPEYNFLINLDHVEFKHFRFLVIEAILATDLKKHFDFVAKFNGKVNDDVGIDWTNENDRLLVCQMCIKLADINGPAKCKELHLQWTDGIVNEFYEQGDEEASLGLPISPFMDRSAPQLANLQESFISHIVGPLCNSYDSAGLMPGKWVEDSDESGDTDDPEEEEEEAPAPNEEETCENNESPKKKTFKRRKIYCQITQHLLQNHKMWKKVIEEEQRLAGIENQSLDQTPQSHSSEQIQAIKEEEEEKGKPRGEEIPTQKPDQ
PDE1A, sequence (P54750 whole entry): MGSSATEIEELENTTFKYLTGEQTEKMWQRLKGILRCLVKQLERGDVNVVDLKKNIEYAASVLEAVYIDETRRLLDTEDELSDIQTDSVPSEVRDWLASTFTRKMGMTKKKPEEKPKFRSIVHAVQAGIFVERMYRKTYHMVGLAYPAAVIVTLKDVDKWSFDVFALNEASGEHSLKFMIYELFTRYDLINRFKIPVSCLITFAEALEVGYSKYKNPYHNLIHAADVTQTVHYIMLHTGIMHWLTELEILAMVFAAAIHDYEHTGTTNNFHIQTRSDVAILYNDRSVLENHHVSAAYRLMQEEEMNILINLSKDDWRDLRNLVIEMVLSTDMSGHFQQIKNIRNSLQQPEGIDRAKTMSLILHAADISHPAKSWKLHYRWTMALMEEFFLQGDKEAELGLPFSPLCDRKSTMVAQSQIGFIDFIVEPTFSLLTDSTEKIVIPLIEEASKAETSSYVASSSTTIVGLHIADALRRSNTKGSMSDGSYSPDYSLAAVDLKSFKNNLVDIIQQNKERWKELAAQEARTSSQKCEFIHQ

Compound: Nc1nc2c(nc(Br)n2[C@@H]2O[C@@H]3COP(=O)(O)O[C@H]3[C@H]2O)c(=O)[nH]1 [8-bromo-cGMP]
- effect on β-catenin levels [1]: suppress β-catenin levels

Compound: CC1=C(CCNCc2ccccc2)c2cc(F)ccc2/C1=C\c1ccc([S+](C)[O-])cc1 (stereo not drawn) [SBA, (Z)-N-benzyl-2-(5-fluoro-2-methyl-1-(4-(methylsulfinyl)benzylidene)-1H-inden-3-yl)ethanamine]
- time to reduced nuclear levels of β-catenin [2]: ≤ 1 h
- IC50 [3]: 8 µM
- IC50 [4]: 9 µM
- IC50 [5]: 5 µM
- suppression of PGE2 production ([6]; LPS 10 μg/mL, 24 hours treatment): ineffective
- IC50 [7]: > 200 µM
- IC50 [8]: > 100 µM
- IC50 ([8]; read-out: cAMP IC50, PDE 1C, cAMP substrate): > 100 µM
- fold higher IC50 in FHC than in colon tumor cell lines ([9]; FHC vs HT-29 and HCT 116): > 6 fold
- IC50 ([9]; Homo sapiens, read-out: growth inhibition IC50): 33 µM
- apoptotic (TUNEL-positive) cells ([10]; 50 μmol/L): 75%
- IC50 [11]: > 200 µM
- IC50 [12]: > 100 µM
- IC50 ([12]; read-out: cAMP IC50, PDE 3A, cAMP substrate): > 100 µM
- IC50 [13]: > 100 µM
- inhibition at 50 µM [14]: 86%
- IC50 [15]: 75 µM
- IC50 [16]: > 200 µM
- expression of survivin [17]: decreased
- IC50 [18]: > 100 µM
- IC50 ([18]; read-out: cAMP IC50, PDE 3B, cAMP substrate): > 100 µM
- levels of cleaved caspase-3 [19]: increased
- IC50 [20]: > 100 µM
- IC50 ([20]; read-out: cAMP IC50, PDE 1A, cAMP substrate): > 100 µM
- IC50 [21]: 3 to 5 µM
- IC50 [22]: > 100 µM
- IC50 [23]: 5 µM
- time to increased phospho-VASP levels [24]: ≤ 1 h
- β-catenin–mediated Tcf transcriptional activity [25]: significant decrease
- IC50 [26]: > 100 µM
- IC50 ([26]; read-out: cAMP IC50, PDE 11A, cAMP substrate): > 100 µM
- effect on intracellular cGMP (luminescence) [27]: rapid and sustained increase in luminescence
- IC50 [28]: > 100 µM
- IC50 [29]: > 100 µM
- IC50 [30]: > 100 µM
- IC50 ([30]; read-out: cAMP IC50, PDE 2A, cAMP substrate): > 100 µM
- IC50 [31]: > 100 µM
- IC50 ([31]; read-out: cAMP IC50, PDE 1B, cAMP substrate): > 100 µM

Compound: CCCc1nn(C)c2c(=O)[nH]c(-c3cc(S(=O)(=O)N4CCN(C)CC4)ccc3OCC)nc12 [sildenafil]
- tumor cell growth inhibitory activity [32]: completely inactive

Compound: CSc1ccc(/C=C2/C(C)=C(CC(=O)O)c3cc(F)ccc32)cc1 [sulindac sulfide, Sulindac sulfide, reference compound]
- IC50 [3]: 49 µM
- IC50 ([6]; Homo sapiens, U-937, 24 h, read-out: suppression of PGE2 production IC50): 0.7 µM
- IC50 ([7]; read-out: COX-1 inhibition IC50, purified ovine COX-1): 2 µM
- apoptotic (TUNEL-positive) cells ([10]; 100 μmol/L): 12%
- IC50 [11]: 133 µM
- IC50 [21]: 90 to 120 µM

Compound: CN1CC(=O)N2[C@H](c3ccc4c(c3)OCO4)c3[nH]c4ccccc4c3C[C@@H]2C1=O [tadalafil]
- concentrations required to inhibit tumor cell growth [32]: micromolar levels
- concentrations required to inhibit PDE5 in cell-free assays [33]: nanomolar levels
